Data reported in paper PMC10996840 (RSC Advances, 2024).
“And” between values parts separate entries of the source, which are not always exact repeats. Equal values may be shown once. Read-outs that look alike come from different tables or passages of the source. Each block holds one compound with its values, some of them ahead of it.

How the values were obtained:
PIM-1 kinase [1] = biological target: T1, PIM-1 kinase (Homo sapiens, UniProt P11309); test: PIM-1 kinase inhibitory assay; assay type: biochemical; details: for % of PIM-1 inhibition: concentration not given
HepG2 cells = test: MTT cytotoxicity assay against HepG2 cells; assay type: cell-based, human
Method in brief: (§1)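 Cells kept in RPMI-1640 with L-glutamine at 37 °C under 5% CO2. Plated at 5 × 10^4 cells per well in triplicate. Next day they received test compound at 0.01, 0.1, 1, 10 and 100 μM. Viability read by MTT. IC50 came from a nonlinear dose–response fit of % viability against concentration.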

MCF-10A cells = test: MTT cytotoxicity assay against normal MCF-10A cells; assay type: cell-based; details: for IC50: Homo sapiens, MCF-10A, read-out: IC50 ± SD MCF-10A; for IC50 ± SD MCF-10A: MTT assay, normal MCF-10A cells, mean ± SD, n = 3
Method in brief: as §1

[2] = tested on: P53, Bax, caspases-3,8,9, Bcl-2 and PIM-1 gene expression in MCF-7 cells; test: RT-PCR of apoptosis-related genes; assay type: cell-based, human; details: MCF-7, IC50 = 0.57 μM, 48 h, normalized to β-actin, control = 1
Method in brief: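 MCF-7 cells treated with test compound for 48 h, then taken for RT-PCR of apoptosis-related genes. Ct values were normalised to β-actin to give relative expression as fold change versus untreated control (set to 1). Values average three independent runs.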

MCF-7 cells [3] = test: Annexin V/PI staining flow cytometry; assay type: cell-based, human; details: MCF-7 cells treated at IC50 = 0.57 μM, 48 h
Method in brief: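 MCF-7 cells seeded at 3–5 × 10^5 per well, incubated overnight, then exposed to test compound for 48 h. Supernatant and cells collected and rinsed in ice-cold PBS. Resuspended in annexin binding buffer (CaCl2, NaCl, Hepes/NaOH, pH 7.4) with annexin V-FITC (1:100) and PI (10 μg mL−1), kept 30 min in the dark, then analysed on a FACSCalibur flow cytometer.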

MCF-7 cells [4] = test: DNA content flow cytometry cell cycle analysis; assay type: cell-based, human; details: MCF-7 cells treated at IC50 = 0.57 μM, 48 h
PIM-1 kinase [5] = biological target: T1, PIM-1 kinase; details: read-out: IC50 ± SD PIM-1 kinase inhibition; previously reported value ref 32; cited from earlier work
[6] = read-out: IC50 ± SD HepG2, MTT assay, liver cancer HepG2 cells, mean ± SD, n = 3

T1 sequence (P11309 whole entry): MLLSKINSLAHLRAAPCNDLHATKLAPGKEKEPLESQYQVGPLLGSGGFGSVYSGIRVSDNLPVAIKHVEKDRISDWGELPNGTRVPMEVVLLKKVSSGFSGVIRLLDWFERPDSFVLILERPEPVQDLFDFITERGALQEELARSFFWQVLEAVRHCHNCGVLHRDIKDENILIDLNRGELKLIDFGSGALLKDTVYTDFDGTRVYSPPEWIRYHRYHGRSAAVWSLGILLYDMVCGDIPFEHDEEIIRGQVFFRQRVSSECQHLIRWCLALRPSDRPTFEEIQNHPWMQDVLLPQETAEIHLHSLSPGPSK

SMILES: N#Cc1c(-c2ccc(Cl)cc2)c2c(=O)[nH]cnc2n(C2CCCCC2)c1=O [Compound 9, 5-(4-Chlorophenyl)-8-cyclohexyl-4,7-dioxo-3,4,7,8-tetrahydropyrido[2,3-d]pyrimidine-6-carbonitrile]
IC50 (HepG2 cells; [6]): 4.6 ± 0.34 µM

SMILES: N#Cc1c(-c2ccc(Cl)cc2)c2c(=O)[nH]c(=S)[nH]c2n(C2CCCCC2)c1=O [Compound 10, 5-(4-Chlorophenyl)-8-cyclohexyl-4,7-dioxo-2-thioxo-1,2,3,4,7,8-hexahydropyrido[2,3-d]pyrimidine-6-carbonitrile]
IC50 (PIM-1 kinase [1]): 0.0172 ± 0.0002 µM | % of PIM-1 inhibition (PIM-1 kinase [1]): 94.6 ± 2.1% | IC50 (MCF-10A cells): ≥ 50 µM | IC50 ± SD MCF-10A (MCF-10A cells): non-toxic

SMILES: N[C@H]1CC[C@H](Nc2nc(Nc3cccc(C(F)(F)F)c3)c3c(=O)[nH]ccc3n2)CC1 [SKI-O-068]
IC50 (PIM-1 kinase [5]): 0.123 ± 0.014 µM

SMILES: CN[C@@H]1C[C@H]2O[C@@](C)([C@@H]1OC)n1c3ccccc3c3c4c(c5c6ccccc6n2c5c31)C(=O)NC4 [Staurosporine, reference compound]
IC50 (HepG2 cells; Homo sapiens, HepG2, read-out: IC50 ± SD HepG2): 5.07 ± 0.36 µM

Continued, in another order:

IC50 (PIM-1 kinase [1]): 0.0114 ± 0.00013 µM | % of PIM-1 inhibition (PIM-1 kinase [1]): 97.8 ± 1.8%
SMILES: N#Cc1c(-c2ccc(Cl)cc2)c2c(=O)[nH]c(-c3ccc(Cl)cc3Cl)nc2n(C2CCCCC2)c1=O [Compound 4, 5-(4-Chlorophenyl)-8-cyclohexyl-2-(2,4-dichlorophenyl)-4,7-dioxo-3,4,7,8-tetrahydropyrido[2,3-d]pyrimidine-6-carbonitrile]
IC50 (HepG2 cells; [6]): 1.13 ± 0.19 µM | IC50 (MCF-10A cells): 47.6 ± 3.1 µM | IC50 ± SD MCF-10A (MCF-10A cells): non-toxic | Bax gene expression fold change [2]: 6.7 fold | Bcl-2 gene expression fold change [2]: 0.11 fold | P53 gene expression fold change [2]: 7.9 fold | PIM-1 gene expression fold change [2]: 0.31 fold | caspase-3 gene expression fold change [2]: 11.2 fold | caspase-8 gene expression fold change [2]: 1.23 fold | caspase-9 gene expression fold change [2]: 8.9 fold | early apoptosis (Q4) (MCF-7 cells [3]): 22.11% | increase of cell apoptosis versus untreated control (MCF-7 cells [3]): 58.29 fold and 58.3 fold | late apoptosis (Q2) (MCF-7 cells [3]): 14.03% | total apoptosis (MCF-7 cells [3]; untreated control 0.62%): 36.14% | cell population at G2/M phase (MCF-7 cells [4]; control 18.86%): 4.47% | cell population at G1 phase (MCF-7 cells [4]; control 48.37%): 56.36%

IC50 (PIM-1 kinase [1]): 0.0346 ± 0.00018 µM | % of PIM-1 inhibition (PIM-1 kinase [1]): 89.6 ± 2.1%
SMILES: N#Cc1c(-c2ccc(Cl)cc2)c2c(=O)[nH]c(CCl)nc2n(C2CCCCC2)c1=O [Compound 6, 2-(Chloromethyl)-5-(4-chlorophenyl)-8-cyclohexyl-4,7-dioxo-3,4,7,8-tetrahydropyrido[2,3-d]pyrimidine-6-carbonitrile]
IC50 (MCF-10A cells): 43.5 ± 2.9 µM | IC50 ± SD MCF-10A (MCF-10A cells): non-toxic

IC50 (PIM-1 kinase [1]): 0.0214 ± 0.00024 µM | % of PIM-1 inhibition (PIM-1 kinase [1]): 92.1 ± 1.9%
SMILES: N#Cc1c(-c2ccc(Cl)cc2)c2c(=O)[nH]nnc2n(C2CCCCC2)c1=O [Compound 11, 5-(4-Chlorophenyl)-8-cyclohexyl-4,7-dioxo-3,4,7,8-tetrahydropyrido[2,3-d][1,2,3]triazine-6-carbonitrile]
IC50 (MCF-10A cells): ≥ 50 µM | IC50 ± SD MCF-10A (MCF-10A cells): non-toxic
